This note sets out measurements from ChEMBL document CHEMBL1157623, “Benzyl 1,2,3,5,11,11a-hexahydro-3,3-dimethyl-1-oxo-6H-imidazo[3',4':1,2]pyridin[3,4-b]indole-2-substituted acetates: One-pot-preparation, anti-tumor activity, docking toward DNA and 3D QSAR analysis” (Bioorg Med Chem, 2010).

Data set [1] relates to Mus musculus. Kind of data set: Toxicity in ICR mouse xenografted with mouse S180 cells assessed as body weight at 1 mg/kg, ip administered 24 hrs after tumor implantation daily for 7 consecutive days measured after 24 hrs of last dose (Rvb=33.3 +/- 2.32 g). It counts as organism-based, CCRF S-180. Details: dose 1 mg/kg, route intraperitoneal. To be noted: in vivo.
Data set [2] deals with Mus musculus. Put plainly: Toxicity in ICR mouse assessed as change in heart weight at 10 to 500 mg/kg, ip measured on day 7 post dose by necroscopy. It counts as organism-based. Details: dose 10-500 mg/kg, route intraperitoneal. Particulars: in vivo.
For data set [3], the system named is Mus musculus. Kind of data set: Toxicity in ICR mouse xenografted with mouse S180 cells assessed as brain weight at 1 mg/kg, ip administered 24 hrs after tumor implantation daily for 7 consecutive days measured after 24 hrs of last dose (Rvb=0.31 +/- 0.01 g). Details: dose 1 mg/kg, route intraperitoneal. To be noted: in vivo. It counts as organism-based, CCRF S-180.

Data set [4] relates to CCRF S-180. Kind of data set: Antitumor activity against mouse S180 cells xenografted in ip dosed ICR mouse assessed as decrease in tumor weight administered 24 hrs after tumor implantation daily for 7 consecutive days measured after 24 hrs of last dose. It counts as functional, organism-based.
In data set [5] the test system is KB. Put plainly: Antiproliferative activity against human KB cells after 3 days by sulforhodamine B assay. It counts as functional, cell-based. Particulars: 72 h. In outline:
(§1)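 Freshly trypsinized cells seeded at 5000 per well; compounds added from DMSO-diluted stock at 60, 6, 0.6, 0.06 and 0.006 µM. After 3 days, attached cells were fixed with cold 10% trichloroacetic acid, stained with 0.4% sulforhodamine B, the bound dye solubilized, and absorbance read at 562 nm. IC50 is the concentration reducing cell growth by 50%, averaged from at least three independent determinations.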
A general note: The SRB assay estimates cell density from bound dye.

The subject of data set [6] is Mus musculus. Put plainly: Toxicity in ICR mouse xenografted with mouse S180 cells assessed as heart weight at 1 mg/kg, ip administered 24 hrs after tumor implantation daily for 7 consecutive days measured after 24 hrs of last dose (Rvb=0.17 +/- 0.01 g). Details: dose 1 mg/kg, route intraperitoneal. To be noted: in vivo. It counts as organism-based, CCRF S-180.
Data set [7] deals with Mus musculus. Put plainly: Toxicity in ICR mouse assessed as mortality up to 500 mg/kg, ip measured after 7 days post dose. It counts as organism-based. Details: dose 500 mg/kg, route intraperitoneal. To be noted: in vivo, 168 h. In outline:
(§2)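 ICR mice, 10–12 weeks old, of both sexes (six males and six females, 12 per group), housed at 21 °C and fasted overnight with water available. They received a single ip injection of 10, 100 or 500 mg/kg in 0.2 mL 0.9% saline. Mice were watched continuously for 7 days for neurotoxic behaviour or death, then killed on day 7 and checked macroscopically (heart, liver, kidneys). LD50 was estimated graphically.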

The subject of data set [8] is A549. Kind of data set: Antiproliferative activity against human A549 cells after 3 days by sulforhodamine B assay. The class given is functional, cell-based. Particulars: A549, 72 h. In outline:
as §1

Data set [9] deals with Mus musculus. Kind of data set: Toxicity in ICR mouse xenografted with mouse S180 cells assessed as femur weight at 1 mg/kg, ip administered 24 hrs after tumor implantation daily for 7 consecutive days measured after 24 hrs of last dose (Rvb=0.056 +/- 0.006 g). Details: dose 1 mg/kg, route intraperitoneal. To be noted: in vivo. It counts as organism-based, CCRF S-180.
The test system of data set [10] is PC-3. Kind of data set: Antiproliferative activity against human PC3 cells after 3 days by sulforhodamine B assay. It counts as functional, cell-based. Particulars: PC-3, 72 h. The procedure, abridged:
as §1

Data set [11] concerns Mus musculus. Kind of data set: Neurotoxicity in ICR mouse assessed as occurrence of neurotoxic behavior at 10 to 500 mg/kg, ip measured up to 7 days post dose. The class given is toxicity, organism-based. More on the design: dose 10-500 mg/kg, route intraperitoneal. To be noted: in vivo, 168 h. In outline: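 Healthy ICR mice, 10–12 weeks old, 12 per group (six male, six female), fasted overnight with water available. Single ip injection of 10, 100 or 500 mg/kg in 0.2 mL 0.9% saline. Monitored continuously up to 7 days for abnormal behavior (tremor, twitch, jumping, tetanus, supination) or death. Sacrificed on day 7; heart, liver and kidneys checked macroscopically.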

In data set [12] the test system is CCRF S-180. Put plainly: Antitumor activity against mouse S180 cells xenografted in ICR mouse assessed as tumor weight at 1 mg/kg, ip administered 24 hrs after tumor implantation daily for 7 consecutive days measured after 24 hrs of last dose (Rvb=1.602 +/- 0.391 g). The class given is functional. To be noted: route intraperitoneal.
A short description of data set [13]: Toxicity in ip dosed ICR mouse measured after 7 days post dose. The class given is organism-based. To be noted: in vivo. The procedure, abridged: as §2
Data set [14] deals with Mus musculus. Kind of data set: Toxicity in ICR mouse xenografted with mouse S180 cells assessed as kidney weight at 1 mg/kg, ip administered 24 hrs after tumor implantation daily for 7 consecutive days measured after 24 hrs of last dose (Rvb=0.23 +/- 0.02 g). It counts as organism-based, CCRF S-180. Details: dose 1 mg/kg, route intraperitoneal. Particulars: in vivo.
Data set [15] relates to Mus musculus. Kind of data set: Toxicity in ICR mouse xenografted with mouse S180 cells assessed as spleen weight at 1 mg/kg, ip administered 24 hrs after tumor implantation daily for 7 consecutive days measured after 24 hrs of last dose (Rvb=0.22 +/- 0.04 g). The class given is organism-based, CCRF S-180. More on the design: dose 1 mg/kg, route intraperitoneal. Particulars: in vivo.

The test system of data set [16] is Mus musculus. Kind of data set: Toxicity in ICR mouse assessed as change in liver weight at 10 to 500 mg/kg, ip measured on day 7 post dose by necroscopy. The class given is organism-based. More on the design: dose 10-500 mg/kg, route intraperitoneal. Particulars: in vivo.
Data set [17] deals with MCF7. Put plainly: Antiproliferative activity against human MCF7 cells after 3 days by sulforhodamine B assay. Particulars: MCF7, 72 h. It counts as functional, cell-based. The procedure, abridged: as §1
Data set [18] deals with Mus musculus. Put plainly: Toxicity in ICR mouse assessed as change in kidney weight at 10 to 500 mg/kg, ip measured on day 7 post dose by necroscopy. The class given is organism-based. More on the design: dose 10-500 mg/kg, route intraperitoneal. To be noted: in vivo.
For data set [19], the system named is CCRF S-180. Put plainly: Antitumor activity against mouse S180 cells xenografted in ICR mouse assessed as tumor weight at 0.01 mg/kg, ip administered 24 hrs after tumor implantation daily for 7 consecutive days measured after 24 hrs of last dose (Rvb=1.602 +/- 0.391 g). The class given is functional. To be noted: route intraperitoneal.
Data set [20] relates to CCRF S-180. Put plainly: Antitumor activity against mouse S180 cells xenografted in ICR mouse assessed as tumor weight at 0.1 mg/kg, ip administered 24 hrs after tumor implantation daily for 7 consecutive days measured after 24 hrs of last dose (Rvb=1.602 +/- 0.391 g). The class given is functional. To be noted: route intraperitoneal.
The nature of data set [21]: Antiproliferative activity against human KBVIN cells after 3 days by sulforhodamine B assay. It counts as functional, cell-based. Particulars: 72 h. In outline:
as §1

The test system of data set [22] is Mus musculus. Kind of data set: Toxicity in ICR mouse xenografted with mouse S180 cells assessed as liver weight at 1 mg/kg, ip administered 24 hrs after tumor implantation daily for 7 consecutive days measured after 24 hrs of last dose (Rvb=2.36 +/- 0.20 g). The class given is organism-based, CCRF S-180. Details: dose 1 mg/kg, route intraperitoneal. Particulars: in vivo.

A short description of data set [23]: Lipophilicity, log K at 10 uM after 40 mins by HPLC analysis. The class given is physicochemical. In outline: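 Sample at 10^-5 M analysed by reversed-phase C18 HPLC, eluted with CH3OH/H2O 0.7/0.3 at 1 mL/min for 40 min, UV detection at 254.8 nm. Retention time tR recorded; acetone peak taken as t0 (1.591 min). Log K = Log[(tR − t0)/t0].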

Each structure is given as a SMILES string.

Broadly, the IC50 is the concentration that inhibits the measured activity by half. Low values mean greater potency in that assay, high ones weaker potency in that assay. By LD50 is commonly meant the dose at which mortality reaches 50%. On to `CC1(C)N2Cc3[nH]c4ccccc4c3C[C@H]2C(=O)N1[C@@H](CC(=O)OCc1ccccc1)C(=O)OCc1ccccc1`, for which the Activity was 33.37 g in data set [1]; “Non-toxic” in [2]; 0.31 g in data set [3]; “Dose-dependent effect” in data set [4]; 0.17 g in [6]; “Non-toxic” in data set [7]. Besides, the Activity in data set [9] is reported as 0.057 g; in data set [11], “Non-toxic”; in data set [12] it was 0.746 g; in data set [14], 0.23 g; in [15] it was 0.24 g; in data set [16] it was “Non-toxic”. Moreover, the Activity result is recorded as “Non-toxic” in data set [18], 1.305 g in data set [19], 1.013 g in data set [20] and 2.26 g in data set [22]. Further, the IC50 in [5] came out at 36.3 µM; in data set [8] it was 0.15 µM; in data set [10] it was 0.04 µM; in [17] it was 7.01 µM; in [21], 38.6 µM. The same compound came in with a median lethal dose (LD50) at 168 h in data set [13] of more than 500 mg/kg. Further, the “log K” value in data set [23] is 0.96.
